Laboratory results reported in ChEMBL document CHEMBL1208709, “Synthesis and pharmacological evaluation of 1,1,3-substituted urea derivatives as potent TNF-alpha production inhibitors” (2010).
The source made the active and inactive calls. The calls are words filed in the database; no cut-off is given here.

Tested on: Rattus norvegicus
Assay: Antiinflammatory activity in Lewis rat assessed as inhibition of LPS-induced TNFalpha production at 2 mg/kg, po administered 30 mins prior to LPS challenge measured after 1.5 hrs
Type: functional

Structure (SMILES)	inhibition in vivo at 2 mg/kg	inhibition
COCCCN(CCC1CC2CCC1C2)C(=O)NCCCc1ccncc1 (stereo unspecified)	10%	
CCCCN(CCN1CCOCC1)C(=O)NCCCc1ccncc1	21%	
O=C(NCCCc1ccncc1)N(CCCC1CCCCC1)CCC1CCCCC1	92%	
O=C(NCCCc1ccncc1)N(CCN1CCOCC1)CCC12CC3CC(CC(C3)C1)C2	45%	
O=C(NCCCc1ccncc1)N(CCC1CCOCC1)CCN1CCOCC1		inactive
CCOCCN(CCC1CCCCC1)C(=O)NCCCc1ccncc1	4%	
O=C(NCCCc1ccncc1)N(CCC1CCCCC1)CCN1C2CCC1CC2	48%	
O=C(NCCCc1ccncc1)N(CCCN1CCOCC1)CCC1CC2CCC1C2 (stereo unspecified)	44%	
O=C(NCCCc1ccncc1)N(CCN1CCOCC1)CCN1C2CCC1CC2	8%	
O=C(NCCCc1ccncc1)N(CCCC1CCCCC1)CCC1CCCC1	87%	
O=C(NCCCc1ccncc1)N(CCCC1CCCCC1)CC1CCCCC1	71%	
COCCCN(CCC1CCCCC1)C(=O)NCCCc1ccncc1		inactive
O=C(NCCCc1ccncc1)N(CCC1CCCCC1)CCN1CCOCC1	50%	
CCOCCN(CCC1CC2CCC1C2)C(=O)NCCCc1ccncc1 (stereo unspecified)		inactive
CCCCCN(CCC12CC3CC(CC(C3)C1)C2)C(=O)NCCCc1ccncc1	72%	
O=C(NCCCc1ccncc1)N(CCC1CC2CCC1C2)CCN1CCOCC1 (stereo unspecified)	55%	
O=C(NCCCc1ccncc1)N(CCCN1CCOCC1)CCC1CCCCC1	43%	
CCCCN(CCCN1CCOCC1)C(=O)NCCCc1ccncc1	32%	
O=C(NCCCc1ccncc1)N(CCC1CCCCC1)CCC1CCCCC1	91%	
CCCCN(CCOCC)C(=O)NCCCc1ccncc1		inactive
O=C(NCCCc1ccncc1)N(CCCN1CCOCC1)CCC12CC3CC(CC(C3)C1)C2	45%	
O=C(NCCCc1ccncc1)N(CCC1CCCCC1)CCC1CCOCC1	38%	
COCCOCCN(CCC1CCCCC1)C(=O)NCCCc1ccncc1	14%	
CCCCN(CCCOC)C(=O)NCCCc1ccncc1	21%	

Tested on: Rattus norvegicus
Assay: Antiinflammatory activity in po dosed Lewis rat assessed as inhibition of LPS-induced TNFalpha production administered 30 mins prior to LPS challenge measured after 1.5 hrs
Type: functional
How it was run: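 Overnight-fasted male Lewis rats (seven weeks old) were dosed orally at 0.1, 0.3, 1 and 3 mg/kg, 30 min before IV LPS (E. coli 055:B5 in saline). Serum TNF-α was measured by ELISA 1.5 h post-LPS, five rats per group, mean ± SEM. Dunnett's t-test versus vehicle; ED₅₀ taken from the dose-response.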

Structure (SMILES)	ED50
O=C(NCCCc1ccncc1)N(CCCC1CCCCC1)CCC1CCCCC1	0.34 mg/kg
CCCCCN(CCC12CC3CC(CC(C3)C1)C2)C(=O)NCCCc1ccncc1	1.7 mg/kg
